In ChEMBL document CHEMBL2040780, “Antiarrhythmic properties of phenylpiperazine derivatives of phenytoin with α₁-adrenoceptor affinities” (Bioorg Med Chem, 2012):
The source made the active and inactive calls. The calls are words filed in the database; no cut-off is given here.

What was measured:
Rattus norvegicus [1] = assay: Antiarrhythmic activity in iv dosed Wistar rat assessed as protection against adrenaline-induced bigeminy administered 15 mins prior to adrenaline-challenge; type: functional, organism-based; conditions: Heart
Outline: (§1)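 Szekeres model in male Wistar rats anaesthetised with thiopental (60 mg/kg ip). Test compound given iv in water (2.5–10 mg/kg) 15 min before adrenaline 20 µg/kg iv. Scored for extrasystoles, bigeminy and mortality; activity means no premature beats and inhibited arrhythmia versus controls.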

Rattus norvegicus [2] = assay: Antiarrhythmic activity in iv dosed Wistar rat assessed as protection against adrenaline-induced extrasystoles administered 15 mins prior to adrenaline-challenge; type: functional, organism-based; conditions: Heart; outline: as §1
Rattus norvegicus [3] = assay: Antiarrhythmic activity in iv dosed Wistar rat assessed as protection against barium chloride-induced extrasystoles administered 15 mins prior to barium chloride-challenge; type: functional, Heart
Outline: (§2)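 Szekeres model in male Wistar rats. Activity is gradual disappearance of arrhythmia with restored sinus rhythm; protection against disturbances and death scored. Groups of 6 animals.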

Rattus norvegicus [4] = assay: Cardiotoxicity in Wistar rat assessed as effect on P-Q interval at 5 mg/kg, iv after 5 mins; type: toxicity, organism-based; design: dose 5 mg/kg, route intravenous; conditions: in vivo
Outline: (§3)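 Male Wistar rats (180–250 g), anaesthetised with thiopental 60 mg/kg ip. Compound given iv in water at 10 mg/kg, or at a lower starting dose of 5 or 2.5 mg/kg. Standard lead II ECG recorded at 50 mm/s just before dosing and at 1, 5 and 15 min after. Heart rate and P–Q, Q–T and QRS intervals were read. n=6 per group, mean ± SEM, one-way ANOVA.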

Rattus norvegicus [5] = assay: Cardiotoxicity in Wistar rat assessed as effect on Q-T interval at 5 mg/kg, iv after 5 mins; type: toxicity, organism-based; design: dose 5 mg/kg, route intravenous; conditions: in vivo; outline: as §3
Rattus norvegicus [6] = assay: Antiarrhythmic activity in barium chloride-induced Wistar rat arrhythmia model assessed as protection against mortality at 2.5 to 10 mg/kg, iv administered 15 mins prior to barium chloride-challenge; type: functional, organism-based; conditions: Heart; outline: as §2
Rattus norvegicus [7] = assay: Cardiotoxicity in Wistar rat assessed as effect on Q-T interval at 5 mg/kg, iv after 15 mins; type: toxicity, organism-based; design: dose 5 mg/kg, route intravenous; conditions: in vivo, 0.25 h; outline: as §3
Rattus norvegicus [8] = assay: Cardiotoxicity in Wistar rat assessed as effect on P-Q interval at 5 mg/kg, iv after 1 min; type: toxicity, organism-based; design: dose 5 mg/kg, route intravenous; conditions: in vivo; outline: as §3
Rattus norvegicus [9] = assay: Antiarrhythmic activity in Wistar rat assessed as effect on heart beat at 5 mg/kg, iv after 1 min; type: functional; outline: as §3
Rattus norvegicus [10] = assay: Hypotensive activity in normotensive Wistar rat assessed as decrease in systolic blood pressure at 2.5 to 10 mg/kg, iv at 1 min; type: organism-based, Artery; design: dose 2.5-10 mg/kg, route intravenous; conditions: in vivo
Outline: (§4)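 Right carotid artery cannulated with heparin-saline-filled tubing for blood pressure recording. After 5 min stabilisation, compound injected iv into the caudal vein (2.5–10 mg/kg, 1 ml/kg). Systolic and diastolic pressure followed for 60 min. n=6 per group, mean ± SEM, one-way ANOVA.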

[11] = target: T1, Adrenergic receptor alpha-1 (Rattus norvegicus, UniProt P15823+P23944+P43140); assay: Displacement of [3H]prazosin from alpha1 adrenoceptor in rat cerebral cortex after 30 mins by microbeta scintillation counting; type: tissue-based
T1 sequence (P15823 whole entry): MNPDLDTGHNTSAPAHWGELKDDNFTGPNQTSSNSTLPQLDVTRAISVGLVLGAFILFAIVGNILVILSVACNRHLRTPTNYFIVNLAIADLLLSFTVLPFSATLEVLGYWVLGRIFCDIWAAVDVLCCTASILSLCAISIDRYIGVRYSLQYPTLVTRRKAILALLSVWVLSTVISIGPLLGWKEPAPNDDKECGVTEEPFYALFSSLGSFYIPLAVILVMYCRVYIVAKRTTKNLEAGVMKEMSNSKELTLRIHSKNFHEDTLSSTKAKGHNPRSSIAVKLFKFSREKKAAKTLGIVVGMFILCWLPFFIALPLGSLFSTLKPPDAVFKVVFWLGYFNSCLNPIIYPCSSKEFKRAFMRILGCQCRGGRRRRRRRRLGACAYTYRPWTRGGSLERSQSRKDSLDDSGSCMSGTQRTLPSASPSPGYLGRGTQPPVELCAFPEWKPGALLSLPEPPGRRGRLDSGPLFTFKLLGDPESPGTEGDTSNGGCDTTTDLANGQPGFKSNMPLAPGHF
T1 sequence (P23944 whole entry): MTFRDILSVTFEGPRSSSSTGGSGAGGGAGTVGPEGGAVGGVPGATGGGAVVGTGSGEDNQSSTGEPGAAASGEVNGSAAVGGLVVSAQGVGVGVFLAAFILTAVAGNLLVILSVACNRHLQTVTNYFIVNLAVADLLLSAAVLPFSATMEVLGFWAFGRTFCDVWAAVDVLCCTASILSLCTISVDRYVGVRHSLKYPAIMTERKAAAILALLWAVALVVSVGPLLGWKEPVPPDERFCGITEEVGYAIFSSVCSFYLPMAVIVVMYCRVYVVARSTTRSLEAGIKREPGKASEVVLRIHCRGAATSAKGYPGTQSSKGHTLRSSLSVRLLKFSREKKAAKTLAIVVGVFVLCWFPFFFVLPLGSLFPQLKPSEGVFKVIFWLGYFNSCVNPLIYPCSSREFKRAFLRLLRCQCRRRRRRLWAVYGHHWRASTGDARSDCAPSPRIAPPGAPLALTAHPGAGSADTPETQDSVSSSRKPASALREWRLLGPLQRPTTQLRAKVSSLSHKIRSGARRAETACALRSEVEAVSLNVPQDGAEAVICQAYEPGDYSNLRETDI
T1 sequence (P43140 whole entry): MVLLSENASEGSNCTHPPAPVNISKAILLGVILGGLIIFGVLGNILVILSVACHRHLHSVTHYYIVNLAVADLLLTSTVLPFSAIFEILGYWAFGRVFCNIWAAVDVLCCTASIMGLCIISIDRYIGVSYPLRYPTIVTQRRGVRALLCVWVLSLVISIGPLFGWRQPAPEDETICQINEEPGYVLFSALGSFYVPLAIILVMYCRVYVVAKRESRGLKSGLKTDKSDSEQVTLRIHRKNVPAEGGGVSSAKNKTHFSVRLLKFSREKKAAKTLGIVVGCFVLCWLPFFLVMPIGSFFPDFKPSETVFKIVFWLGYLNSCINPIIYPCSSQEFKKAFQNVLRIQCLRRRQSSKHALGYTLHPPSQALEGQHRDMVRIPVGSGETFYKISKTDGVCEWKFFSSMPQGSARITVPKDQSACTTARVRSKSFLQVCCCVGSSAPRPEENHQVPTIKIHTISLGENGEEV
Outline: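 Rat cerebral cortex homogenised in ice-cold 50 mM Tris-HCl (pH 7.6 at 25 °C), washed twice at 20000×g and resuspended at 10 mg wet weight/ml. Incubated with [3H]prazosin (19.5 Ci/mmol) and test compound for 30 min at 25 °C. Nonspecific binding defined with 10 µM phentolamine. GF/B filtration, scintillation counting, three-parameter logistic competition fit.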

Rattus norvegicus [12] = assay: Antiarrhythmic activity in Wistar rat assessed as protection against adrenaline-induced extrasystoles at 2.5 to 10 mg/kg, iv administered 15 mins prior to adrenaline-challenge; type: functional, organism-based; conditions: Heart; outline: as §1
Rattus norvegicus [13] = assay: Antiarrhythmic activity in Wistar rat assessed as effect on heart beat at 5 mg/kg, iv after 5 mins; type: functional; outline: as §3
Rattus norvegicus [14] = assay: Antiarrhythmic activity in dosed Wistar rat assessed as protection against barium chloride-induced fibrillation administered 15 mins prior to barium chloride-challenge; type: functional, Heart; outline: as §2
Rattus norvegicus [15] = assay: Cardiotoxicity in Wistar rat assessed as effect on QRS interval at 5 mg/kg, iv after 1 min; type: toxicity, organism-based; design: dose 5 mg/kg, route intravenous; conditions: in vivo; outline: as §3
Rattus norvegicus [16] = assay: Cardiotoxicity in Wistar rat assessed as effect on Q-T interval at 5 mg/kg, iv after 1 min; type: toxicity, organism-based; design: dose 5 mg/kg, route intravenous; conditions: in vivo; outline: as §3
Rattus norvegicus [17] = assay: Antiarrhythmic activity in Wistar rat assessed as protection against adrenaline-induced bigeminy at 2.5 to 10 mg/kg, iv administered 15 mins prior to adrenaline-challenge; type: functional, organism-based; conditions: Heart; outline: as §1
Rattus norvegicus [18] = assay: Hypotensive activity in normotensive Wistar rat assessed as decrease in systolic blood pressure at 2.5 to 10 mg/kg, iv after 1 min measured up to 60 mins; type: organism-based, Artery; design: dose 2.5-10 mg/kg, route intravenous; conditions: in vivo; outline: as §4
Rattus norvegicus [19] = assay: Antiarrhythmic activity in iv dosed Wistar rat assessed as protection against adrenaline-induced arrhythmia administered 15 mins prior to adrenaline-challenge; type: functional; conditions: Heart; outline: as §1
Rattus norvegicus [20] = assay: Hypotensive activity in normotensive Wistar rat assessed as decrease in diastolic blood pressure at 2.5 to 10 mg/kg, iv after 1 min measured up to 60 mins; type: organism-based, Artery; design: dose 2.5-10 mg/kg, route intravenous; conditions: in vivo; outline: as §4
Rattus norvegicus [21] = assay: Hypotensive activity in normotensive Wistar rat assessed as decrease in diastolic blood pressure at 2.5 to 10 mg/kg, iv at 1 min; type: organism-based, Artery; design: dose 2.5-10 mg/kg, route intravenous; conditions: in vivo; outline: as §4
Rattus norvegicus [22] = assay: Antiarrhythmic activity in Wistar rat assessed as effect on heart beat at 5 mg/kg, iv after 15 mins; type: functional; outline: as §3
Rattus norvegicus [23] = assay: Cardiotoxicity in Wistar rat assessed as effect on QRS interval at 5 mg/kg, iv after 5 mins; type: toxicity, organism-based; design: dose 5 mg/kg, route intravenous; conditions: in vivo; outline: as §3
Rattus norvegicus [24] = assay: Cardiotoxicity in Wistar rat assessed as effect on QRS interval at 5 mg/kg, iv after 15 mins; type: toxicity, organism-based; design: dose 5 mg/kg, route intravenous; conditions: in vivo, 0.25 h; outline: as §3
Rattus norvegicus [25] = assay: Cardiotoxicity in Wistar rat assessed as effect on P-Q interval at 5 mg/kg, iv after 15 mins; type: toxicity, organism-based; design: dose 5 mg/kg, route intravenous; conditions: in vivo, 0.25 h; outline: as §3

| SMILES | Activity (Rattus norvegicus [1]) | Activity (Rattus norvegicus [2]) | Activity (Rattus norvegicus [4]) [ms] | Activity (Rattus norvegicus [5]) [ms] | Activity (Rattus norvegicus [7]) [ms] | Activity (Rattus norvegicus [8]) [ms] | Activity (Rattus norvegicus [9]) [min⁻¹] | Activity (Rattus norvegicus [10]) | Ki [11] [µM] | pKi [11] | Activity (Rattus norvegicus [13]) [min⁻¹] | Activity (Rattus norvegicus [15]) [ms] | Activity (Rattus norvegicus [16]) [ms] | Activity (Rattus norvegicus [18]) | Activity (Rattus norvegicus [20]) | Activity (Rattus norvegicus [21]) | Activity (Rattus norvegicus [22]) [min⁻¹] | Activity (Rattus norvegicus [23]) [ms] | Activity (Rattus norvegicus [24]) [ms] | Activity (Rattus norvegicus [25]) [ms] | further results |
| --- | --- | --- | --- | --- | --- | --- | --- | --- | --- | --- | --- | --- | --- | --- | --- | --- | --- | --- | --- | --- | --- |
| CC(C)NCC(O)COc1cccc2ccccc12 (stereo not drawn) | Active | Active | – | – | – | – | – | – | – | – | – | – | – | – | – | – | – | – | – | – | – |
| CN1C(=O)N(CC(O)CN2CCN(c3ccccc3F)CC2)C(c2ccccc2)(c2ccccc2)C1=O.Cl (racemic) | – | – | 62 | 74 | 68 | 64 | 272 | Toxic | 0.5646 | 6.25 | 251 | 20 | 81 | Non-toxic | Non-toxic | Toxic | 258 | 17 | 16 | 59 | Activity (Rattus norvegicus [3]): >50%; Activity (Rattus norvegicus [6]): Active; Activity (Rattus norvegicus [12]): Active; Activity (Rattus norvegicus [14]): >50%; Activity (Rattus norvegicus [17]): Active; ED50 (Rattus norvegicus [19]): 1.92 mg/kg |
| COC(=O)CN1C(=O)N(CC(O)CN2CCN(c3ccccc3)CC2)C(c2ccccc2)(c2ccccc2)C1=O.Cl (racemic) | – | – | 65.2 | 81 | 74 | 72 | 246 | Toxic | – | – | 261 | 33 | 97 | Non-toxic | Non-toxic | Toxic | 272 | 26 | 22 | 64 | – |
| COC(=O)CN1C(=O)N(CC(O)CN2CCN(c3ccccc3Cl)CC2)C(c2ccccc2)(c2ccccc2)C1=O.Cl (racemic) | – | – | 63 | 76 | 69 | 62 | 290 | Toxic | 0.3547 | 6.45 | 256 | 16 | 76 | Non-toxic | Non-toxic | Toxic | 268 | 15 | 17 | 59 | – |
| c1ccc(CC2=NCCN2)cc1 [TOLAZOLINE] | Active | Active | – | – | – | – | – | – | – | – | – | – | – | – | – | – | – | – | – | – | ED50 (Rattus norvegicus [19]): 3.4 mg/kg |
